Values after ≈ are worked out from the molar mass of the structure shown. Active and inactive are the calls of the source. The rule behind the calls is not given here.

Assay [1] in a line: The inhibitory activity of compound against MraY or MurG at 100 ug/mL; Inhibit.
Assay [2] is described as follows: The inhibitory activity of compound against MraY or MurG at 50 ug/mL; Inhibit.
A short description of assay [3]: The inhibitory activity of compound against MraY or MurG at 12.5 ug/mL; Inhibit.
The nature of assay [4]: The inhibitory activity of compound against MraY or MurG at 25 ug/mL; Inhibit.
Assay [5] is described as follows: The inhibitory activity of compound against MraY or MurG at 6.25 ug/mL; Inhibit.
The test system of assay [6] is Candida albicans. The assay is described as follows: In vitro antimicrobial activity against Candida albicans […] at 32 ug/ml soluble peptidoglycan. It counts as functional.
Assay [7] deals with Staphylococcus aureus. The assay is described as follows: In vitro antimicrobial activity against Staphylococcus aureus GC 4536 at 32 ug/ml soluble peptidoglycan. The assay is classed as functional.
Assay [8] deals with Staphylococcus sp. The assay is described as follows: In vitro antimicrobial activity against Coagulase-negative staphylococcus GC 4538 at 32 ug/ml soluble peptidoglycan. The assay is classed as functional.
Assay [9] deals with Enterococcus faecalis. Briefly: In vitro antimicrobial activity against Enterococcus faecalis GC 4555 at 32 ug/ml soluble peptidoglycan. It counts as functional.
In assay [10] the test system is Bacteria. The assay is described as follows: In vitro antimicrobial activity against gram-negative organisms (10).
The test system of assay [11] is Staphylococcus sp. The assay is described as follows: In vitro antimicrobial activity against CNS GC 4538 at 32 ug/ml soluble peptidoglycan. It counts as functional.
The test system of assay [12] is Enterococcus faecalis. Briefly: In vitro antimicrobial activity against Enterococcus faecalis GC 2242 at 32 ug/ml soluble peptidoglycan. It counts as functional.
The subject of assay [13] is Staphylococcus sp. Briefly: In vitro antimicrobial activity against CNS GC 4547 at 32 ug/ml soluble peptidoglycan. It counts as functional.
Assay [14] concerns Enterococcus faecalis. The assay is described as follows: In vitro antimicrobial activity against Enterococcus faecalis GC 842 at 32 ug/ml soluble peptidoglycan. It counts as functional.
For assay [15], the system named is Staphylococcus aureus. The assay is described as follows: In vitro antimicrobial activity against Staphylococcus aureus GC 1131 at 32 ug/ml soluble peptidoglycan. It counts as functional.
For assay [16], the system named is Staphylococcus aureus. The assay is described as follows: In vitro antimicrobial activity against Staphylococcus aureus GC 2216 at 32 ug/ml soluble peptidoglycan. The assay is classed as functional.
The nature of assay [17]: The inhibitory activity of compound against MraY or MurG at 6.25 ug/mL; No Inhibition.
Assay [18] relates to Staphylococcus aureus. Briefly: In vitro antimicrobial activity against Staphylococcu aureus GC 2216. The assay is classed as functional. The essentials:
(§1)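 Broth microdilution per NCCLS guidance. Serial dilutions of each agent in microtiter plates are inoculated with each organism to 10⁵ CFU/mL and incubated 18–22 h at 35 C in ambient air. MIC is the lowest concentration giving complete growth inhibition, judged by the unaided eye.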

Assay [19] relates to Candida albicans. The assay is described as follows: In vitro antimicrobial activity against Candida albicans GC 3066. It counts as functional. Summed up:
as §1

Assay [20] concerns Enterococcus faecalis. Briefly: In vitro antimicrobial activity against Enterococcus faecalis GC 4555. The assay is classed as functional. The essentials:
as §1

In assay [21] the test system is Escherichia coli. The assay is described as follows: In vitro antimicrobial activity against Escherichia coli GC 4560. The assay is classed as functional. Summed up: as §1
Assay [22] relates to Staphylococcus aureus. The assay is described as follows: In vitro antimicrobial activity against Staphylococcu aureus GC 1131. The assay is classed as functional. The essentials: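 Broth dilution per NCCLS recommendations. Serial dilutions in microtiter plates inoculated to 10⁵ CFU/mL, then incubated 18–22 h at 35 C in ambient air. MIC taken as the lowest concentration giving complete growth inhibition by unaided eye.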

The subject of assay [23] is Escherichia coli. Briefly: In vitro antimicrobial activity against Escherichia coli GC 2214. It counts as functional. Summed up: as §1
Assay [24] relates to Pseudomonas aeruginosa. The assay is described as follows: In vitro antimicrobial activity against Pseudomonas aeruginosa GC 2214. The assay is classed as functional. Summed up:
as §1

The nature of assay [25]: The inhibitory activity of compound against MraY or MurG at 25 ug/mL; No Inhibition.
The nature of assay [26]: The inhibitory activity of compound against MraY or MurG at 12.5 ug/mL; No Inhibition.
Assay [27] concerns Enterococcus faecalis. The assay is described as follows: In vitro antimicrobial activity against Enterococcus faecalis GC 2242. The assay is classed as functional. The essentials: as §1
For assay [28], the system named is Escherichia coli. Briefly: In vitro antimicrobial activity against Escherichia coli GC 3226. It counts as functional. Summed up: as §1
The subject of assay [29] is Staphylococcus sp. The assay is described as follows: In vitro antimicrobial activity against CNS GC 4538. The assay is classed as functional. The essentials:
as §1

The test system of the next assay is Serratia marcescens. The assay is described as follows: In vitro antimicrobial activity against Serratia marcescens GC 4077. It counts as functional. Summed up: as §1
Assay [30] deals with Bacteria. The assay is described as follows: In vitro antimicrobial activity against gram-negative organisms (10). The assay is classed as functional. The essentials: as §1
A further assay relates to Enterobacter cloacae. The assay is described as follows: In vitro antimicrobial activity against Enterobacter cloacae GC 3783. It counts as functional. The essentials:
as §1

Another assay relates to Klebsiella pneumoniae. Briefly: In vitro antimicrobial activity against Klebsiella pneumoniae GC 4534. It counts as functional. The essentials: as §1
In a further assay the test system is Enterococcus sp. Briefly: In vitro antimicrobial activity against Enterococci. It counts as functional. Summed up: as §1
For the next assay, the system named is Morganella morganii. Briefly: In vitro antimicrobial activity against Morganella morganii GC 4531. It counts as functional. The essentials:
as §1

Assay [31] relates to Enterococcus faecalis. The assay is described as follows: In vitro antimicrobial activity against Enterococcus faecalis GC 842. The assay is classed as functional. Summed up: as §1
The test system of assay [32] is Pseudomonas aeruginosa. Briefly: In vitro antimicrobial activity against Pseudomonas aeruginosa GC 4532. It counts as functional. The essentials:
as §1

Assay [33] has as its system Escherichia coli. The assay is described as follows: In vitro antimicrobial activity against Escherichia coli GC 4559. The assay is classed as functional. Summed up: as §1
Assay [34] has as its system Staphylococcus sp. Briefly: In vitro antimicrobial activity against Staphylococci. The assay is classed as functional, staphyl ococcus species. The essentials: as §1
Assay [35] has as its system Staphylococcus sp. Briefly: In vitro antimicrobial activity against CNS GC 4547. The assay is classed as functional. Summed up: as §1
The subject of assay [36] is Staphylococcus aureus. The assay is described as follows: In vitro antimicrobial activity against Staphylococcu aureus GC 4536. It counts as functional. Summed up:
as §1

Setting [37] is: Staphylococcus sp., read-out: MIC.

For `COC1C(O)[C@@H](OC(C(NCCCNC(=O)[C@H](NC(=O)[C@@H](NC(=O)N[C@H](C(=O)O)C(C)C)C2CCN=C(N)N2)C(O)C(C)C)C(=O)O)[C@H]2O[C@@H](n3ccc(=O)[nH]c3=O)[C@H](O)[C@@H]2O)O[C@H]1CN` (some centres not stated), the Inhibitory activity entry in assay [1], in [2], in assay [3], in assay [4] and in assay [5] was “Inhibit” throughout.

In the case of `COc1ccc(Cn2c(=O)ccn([C@@H]3OC([C@H](O)[C@H](NCCCNC(=O)[C@H](NC(=O)OCc4ccccc4)C(C)O)C(=O)OC(C)(C)C)[C@@H](O[Si](C)(C)C(C)(C)C)[C@H]3O[Si](C)(C)C(C)(C)C)c2=O)cc1` (some centres not stated), the MIC – broadly, the least concentration at which growth counts as inhibited – was 128 µg/mL (≈ 126 µM) in the assay with Candida albicans [6]; over 128 µg/mL in the assay with Staphylococcus aureus [7]; over 128 µg/mL against Staphylococcus sp. [8]; over 128 µg/mL against Enterococcus faecalis [9]; over 128 µg/mL against Bacteria [10]; over 128 µg/mL in the assay with Staphylococcus sp. [11]. Moreover, the MIC is over 128 µg/mL against Enterococcus faecalis [12]; over 128 µg/mL in the assay on Staphylococcus sp. [13]; 128 µg/mL (≈ 126 µM) with Enterococcus faecalis [14]; over 128 µg/mL against Staphylococcus aureus [15]; over 128 µg/mL against Staphylococcus aureus [16].

Consider `COc1ccc(Cn2c(=O)ccn([C@@H]3OC([C@H](O)[C@H](NCCCNC(=O)[C@H](N)CCCCNC(=O)OCc4ccccc4)C(=O)OC(C)(C)C)[C@@H](O[Si](C)(C)C(C)(C)C)[C@H]3O[Si](C)(C)C(C)(C)C)c2=O)cc1` (some centres not stated), for which the Inhibitory activity result in assay [1] and in assay [2] was “Inhibit” throughout. The Inhibitory activity entry in assay [17], in assay [25] and in assay [26] was “inactive” in each case. In addition, the minimal inhibitory concentration (MIC) with Staphylococcus aureus [18] was 8 µg/mL (≈ 7.68 µM); against Candida albicans [19], over 128 µg/mL; in the assay on Enterococcus faecalis [20] it was 8 µg/mL (≈ 7.68 µM); in the assay with Escherichia coli [21] it was 8 µg/mL (≈ 7.68 µM); in the assay on Staphylococcus aureus [22], 4 µg/mL (≈ 3.84 µM); against Escherichia coli [23], 128 µg/mL (≈ 123 µM). The MIC in the assay with Pseudomonas aeruginosa [24] was over 128 µg/mL; against Enterococcus faecalis [27] it was 8 µg/mL (≈ 7.68 µM); in the assay with Escherichia coli [28] it was 128 µg/mL (≈ 123 µM); with Staphylococcus sp. [29], 8 µg/mL (≈ 7.68 µM); in the assay on Staphylococcus sp. [29] (setting [37]), 8 µg/mL (≈ 7.68 µM); in the assay on Serratia marcescens, 128 µg/mL (≈ 123 µM). Further, the MIC against Bacteria [30] was 128 µg/mL (≈ 123 µM); in the assay with Enterobacter cloacae, over 128 µg/mL; with Klebsiella pneumoniae, over 128 µg/mL; in the assay on Enterococcus sp., 8 µg/mL (≈ 7.68 µM); with Morganella morganii, 128 µg/mL (≈ 123 µM); against Enterococcus faecalis [31], 8 µg/mL (≈ 7.68 µM). In addition, the minimum inhibitory concentration (MIC) in the assay on Pseudomonas aeruginosa [32] was over 128 µg/mL; against Escherichia coli [33], over 128 µg/mL; against Staphylococcus sp. [34], 4 µg/mL (≈ 3.84 µM); with Staphylococcus sp. [35], 16 µg/mL (≈ 15.4 µM); in the assay with Staphylococcus aureus [36], 8 µg/mL (≈ 7.68 µM).

For `CC(C)C(O)[C@@H](N)C(=O)NCCCN[C@H](C(=O)OC(C)(C)C)[C@@H](O)C1O[C@@H](n2ccc(=O)[nH]c2=O)[C@H](O[Si](C)(C)C(C)(C)C)[C@@H]1O[Si](C)(C)C(C)(C)C` (some centres not stated), the Inhibitory activity result in assay [1], in assay [2], in [3] and in [4] was “Inhibit” in each case. Moreover, the Inhibitory activity result in assay [17] was “inactive”. The minimum inhibitory concentration (MIC) was determined as 2 µg/mL (≈ 2.54 µM) against Staphylococcus aureus [18]; 32 µg/mL (≈ 40.6 µM) against Candida albicans [19]; 2 µg/mL (≈ 2.54 µM) against Enterococcus faecalis [20]; 32 µg/mL (≈ 40.6 µM) against Escherichia coli [21]; 1 µg/mL (≈ 1.27 µM) in the assay on Staphylococcus aureus [22]; 128 µg/mL (≈ 162 µM) with Escherichia coli [23]. For the same compound, the MIC with Pseudomonas aeruginosa [24] is over 128 µg/mL; against Enterococcus faecalis [27] it was 2 µg/mL (≈ 2.54 µM); in the assay on Escherichia coli [28], over 128 µg/mL; in the assay on Staphylococcus sp. [29], 2 µg/mL (≈ 2.54 µM); in the assay on Staphylococcus sp. [29] (setting [37]) it was 1 µg/mL (≈ 1.27 µM); with Serratia marcescens, 128 µg/mL (≈ 162 µM). Further, the minimum inhibitory concentration (MIC) is over 128 µg/mL against Bacteria [30]; 128 µg/mL (≈ 162 µM) against Enterobacter cloacae; 128 µg/mL (≈ 162 µM) in the assay on Klebsiella pneumoniae; 2 µg/mL (≈ 2.54 µM) with Enterococcus sp.; 128 µg/mL (≈ 162 µM) against Morganella morganii; 2 µg/mL (≈ 2.54 µM) against Enterococcus faecalis [31]. Moreover, the minimal inhibitory concentration (MIC) against Pseudomonas aeruginosa [32] is 128 µg/mL (≈ 162 µM); in the assay on Escherichia coli [33], over 128 µg/mL; in the assay on Staphylococcus sp. [34], 1 µg/mL (≈ 1.27 µM); against Staphylococcus sp. [35] it was 2 µg/mL (≈ 2.54 µM); in the assay with Staphylococcus aureus [36], 1 µg/mL (≈ 1.27 µM).
